Rows were chosen to be rich in hits. Some 1.8% of all compounds tested hit in one or more screens of this group.
MC4R antag cAMP = blocks human MC4R cAMP signaling; P32245; MC4R-expressing cells, MTII-stimulated cAMP, LANCE TR-FRET; inhibition, % at 6.5 µM; 0.48% of 360,000 active; AID 540295;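 active = inhibition above its plate's cutoff, the mean of tested wells on that plate plus 3 SD, cut at about 29% in these data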;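 note: 0% = Melanotan II alone and 100% = Melanotan II plus saturating MCL0020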
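Assay system: U2OS cells stably expressing human melanocortin 4 receptor (MC4R) / Dosing: 6.5 µM / Timing: compound 30 min, challenge 1 h, detection 1 h / Measured by: Eu-cAMP/anti-cAMP TR-FRET, emission 671 nm / Replicates: singlicate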
AI-2 QS modul = modulates the Vibrio harveyi AI-2 quorum sensing system; Vibrio harveyi JMH597 AI-2 luminescence/OD600 ratio, 9 h; active compounds read low; strain lacks LuxN and CqsS sensors; 0 = neutral-control median; activity change, % at 7.5 µM; 0.4% of 300,000 active; in the data active = activity change below about -75%, passing the limit was not always enough;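 note: luminescence divided by OD600 gain over 9 h not by final OD600 alone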
MC4R ag barr = activates human MC4R beta-arrestin recruitment; P32245; U2OS MC4R beta-arrestin complementation, luminescence; percent of melanotan II response, DMSO zero; activation, % at 8.9 µM; 0.98% of 360,000 active; AID 540308;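 active = activation above a per-plate cutoff, the mean activation of sample wells on that plate plus 3 SD, cut at about 8% in these data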
NTR1 ag = NTR1 (human) agonism; P30989; NTR1-U2OS beta-arrestin-GFP spot imaging, agonist mode; activation, % at 20 µM; 0.17% of 330,000 active; AID 493036;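 active = activation at or above 40% of the spot to cytoplasm intensity ratio, with at least 20 cells analyzed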;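 note: 0% = DMSO without peptide and 100% = 100 nM NTR1 peptide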
Target sequence (P30989 whole entry, looked up): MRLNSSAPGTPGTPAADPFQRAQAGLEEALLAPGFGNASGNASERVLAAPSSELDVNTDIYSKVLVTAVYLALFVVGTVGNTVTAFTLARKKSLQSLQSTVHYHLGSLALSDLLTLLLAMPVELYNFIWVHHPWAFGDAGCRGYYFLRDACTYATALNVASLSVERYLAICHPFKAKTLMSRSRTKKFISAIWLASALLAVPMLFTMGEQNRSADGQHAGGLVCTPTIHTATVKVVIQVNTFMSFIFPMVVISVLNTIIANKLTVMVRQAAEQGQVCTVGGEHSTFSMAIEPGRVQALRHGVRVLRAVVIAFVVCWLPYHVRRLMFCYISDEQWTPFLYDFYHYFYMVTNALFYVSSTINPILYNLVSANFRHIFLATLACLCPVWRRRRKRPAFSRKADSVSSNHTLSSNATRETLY
MC4R barr conf = human MC4R beta-arrestin agonism confirmation. shares compounds with MC4R ag barr. U2OS MC4R beta-arrestin recruitment, luminescence; scaled DMSO 0%, Melanotan II 100%. activation, % at 8.9 µM. 31% of 2,400 active. AID 602192;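 active = mean activation across replicates above the hit cutoff set in the earlier primary screen, cut at about 8% in these data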
MOR DOR agonist = OPRM1-OPRD1 heterodimer agonism counter-screen; shares compounds with MC4R ag barr; U2OS PathHunter beta-arrestin, beta-gal luminescence; percent of deltorphin B response, DMSO zero; activation, % at 9.2 µM; 5.8% of 2,400 active; AID 602194;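 active = mean activation across replicates exceeds the hit threshold derived in the earlier primary screen, cut at about 18% in these data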;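 note: 100% = deltorphin B at 0.9 µM final and 0% = DMSO alone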
Starred values were filed as active, the others as inactive; . = not tested or not shown.

SMILES | MC4R antag cAMP | AI-2 QS modul | MC4R ag barr | NTR1 ag | MC4R barr conf | MOR DOR agonist
Cc1ccccc1OCCn1cc(/C=C(\C#N)C(=O)NCc2ccco2)c2ccccc21 | 4 | 27 | 26* | 3 | 12* | 6
O=C(NC(=S)Nc1ccc2c(c1)OCO2)c1ccc(Cl)cc1 | -6 | 17 | 11* | 5 | 1 | 3
CCCCn1c(N)c(N(CCC(C)C)C(=O)CC2CCCC2)c(=O)[nH]c1=O | 3 | 22 | -2 | 0 | . | .
Cc1ccccc1-c1nnc(NC(=O)CSc2nc3ccccc3s2)s1 | 0 | -5 | 16* | 5 | 10* | 4
CCOC(=O)c1ccccc1NC(=O)COC(=O)C(CCSC)NC(=O)COc1ccccc1 (stereo not given) | 17 | -9 | -3 | 4 | . | .
CCOc1ccc(Br)cc1S(=O)(=O)Nc1ccc(C(=O)Nc2ccc(C)cc2)cc1 | 6 | 0 | 10* | 2 | -2 | 5
O=C(CCc1ccc(O)cc1)c1c(O)cc(O)cc1O | 7 | -14 | 1 | -1 | . | .
N#Cc1ccc(-c2cccnc2)nc1SCc1ccc(Cl)cc1Cl | -14 | -1 | 18* | 10 | 6 | 4
Cc1ccccc1Sc1ccc(N)cn1 | 4 | 22 | 0 | 1 | . | .
CCCc1c(C(=O)Nc2ccc(C(F)(F)F)cc2)cnn1-c1ccccc1 | -3 | 19 | 10* | 0 | -4 | 6
COc1cccc(Nc2nnc(SCN3C(=O)c4ccccc4C3=O)s2)c1 | 11 | 15 | 14* | 6 | -1 | 3
CCOC(=O)c1[nH]c(COC(=O)CCOc2ccccc2OC)c(C(=O)OCC)c1C | 5 | 66 | 16* | 0 | 2 | 6
CC(C)[C@H](NC(=O)Cc1ccccc1)C(=O)OCc1cc(=O)n2c(n1)sc1ccccc12 | 25 | 19 | 14* | 2 | 2 | 4
COc1ccc(NC(=O)COC(=O)c2cc(Cl)ccc2O)cc1S(=O)(=O)N1CCCCC1 | 7 | . | -3 | -2 | . | .
COc1ccccc1NC(=O)c1oc2ccccc2c1NC(=O)c1cc(OC)c(OC)c(OC)c1 | -11 | 18 | -3 | 7 | . | .
COc1ccccc1CNS(=O)(=O)c1ccc2c(c1)CC(=O)N2C | -3 | 14 | -3 | 0 | . | .
O=C(CN(Cc1ccccc1)S(=O)(=O)c1cccc(C(F)(F)F)c1)NC1CCCCC1 | 4 | 25 | 12* | 3 | 0 | 5
O=C(Cn1c(=O)sc2ccccc21)Nc1ccccc1 | 1 | 13 | -1 | -1 | . | .
COc1cc(-c2cnc3c(NC(C)=O)cc(-c4ccc(N5CCN(C)CC5)cc4)cn23)cc(OC)c1OC | 0 | . | 3 | . | . | .
O=C(CN1CCN(c2ccccc2F)CC1)NC(=O)NC1CCCCC1 | 2 | . | 1 | 0 | . | .
CCN(CC)CCCn1c2c(c(SCC(=O)Nc3ccc4c(c3)OCCO4)nc1=O)CCC2 | 1 | 11 | -1 | -1 | . | .
O=C(COC(=O)c1ccc(Br)cc1)NCc1ccccc1 | 7 | 5 | -1 | 2 | . | .
O=C(COC(=O)c1ccc2c(c1)C(=O)N(CCc1ccccc1)C2=O)Nc1ccc(OC(F)F)cc1 | 11 | 13 | 13* | 6 | 10* | 6
CCOC(=O)C1(C(=O)OCC)CCN(S(=O)(=O)c2ccccc2)CC1 | 0 | . | -2 | . | . | .
CC1(NC(=O)Cc2c(Cl)cccc2Cl)CCS(=O)(=O)C1 (stereo not given) | 2 | . | -2 | 3 | . | .
SMILES | MC4R antag cAMP | AI-2 QS modul | MC4R ag barr | NTR1 ag | MC4R barr conf | MOR DOR agonist
CCOC(=O)CC1C(=O)NCCN1c1nc2ccc(C)cn2c(=O)c1/C=C1\SC(=S)N(CC(C)C)C1=O (stereo not given) | 21 | 8 | 0 | -2 | . | .
COc1ccc(OCC(=O)Nc2cccc(NC(=O)COc3ccc(OC)cc3)n2)cc1 | 1 | 11 | 13* | 4 | 5 | 26*
Cc1cccc(NC(=O)c2sc3nc(-c4ccc(F)cc4)cn3c2C)n1 | 14 | 23 | 12* | 3 | 7 | 5
O=C1OC(c2ccccc2)(c2ccc(O)cc2)c2ccccc21 (stereo not given) | 4 | . | 55* | . | 48* | 4
CSc1ncccc1C(=O)OCC(=O)Nc1nc(C)c(Cl)cc1Cl | 0 | . | 1 | -1 | . | .
CCOc1ccc(C2CC(c3ccc(CC)cc3)Nc3nc(N)nn32)cc1 (stereo not given) | 10 | 14 | 10* | 2 | 8 | 3
COc1cccc(NC(=O)CN(C)C(=O)Cn2cnc3ccccc3c2=O)c1 | 0 | -3 | -1 | -1 | . | .
COc1cccc(Nc2nc(C(N)Cc3ccc(Cl)cc3)cs2)n1 (stereo not given) | -6 | . | 15* | . | 8.4* | 9
O=C(CSc1nc(Cc2ccccc2)nc2ccccc12)Nc1ccc2c(c1)OCCO2 | -1 | -13 | 14* | 8 | 1 | 3
COc1cccc(/C=N/NC(N)=S)c1OCc1ccccc1Cl | -7 | 10 | 3 | 3 | . | .
Cc1n[nH]c(=S)n1/N=C/c1ccccc1OCc1ccc(Cl)cc1Cl | -2 | 4 | 19* | 15 | 16* | 3
O=C(Nc1ccc2oc(=O)ccc2c1)c1ccc(-c2cccc(Cl)c2)o1 | 21 | 0 | 20* | 8 | 0 | 8
Nc1nc(-c2ccc(-c3ccccc3)cc2)cs1 | -4 | -5 | -1 | 5 | . | .
Cc1ccc(-c2nc3ccccc3o2)cc1NC(=S)NC(=O)c1cc2ccccc2o1 | 1 | 9 | 17* | . | 11* | 5
Cc1nc2ccc(F)cc2cc1C(=O)Nc1ccc(Cl)c(Cl)c1 | -1 | 7 | 9.9* | . | -2 | 6
O=C(CCCN1C(=O)/C(=C\c2cccs2)SC1=S)Nc1ccc(C(=O)O)cc1 | -6 | 24 | 1 | 1 | . | .
C[C@]12C=CC(=O)C=C1CC[C@@H]1[C@@H]2C(=O)C[C@@]2(C)[C@H]1CC[C@]2(O)C(=O)COC(=O)CCC(=O)O | 1 | 11 | -1 | -1 | . | .
Cc1ccc(N(C(=O)c2csnn2)C(C(=O)NC2CCCCC2)c2ccccn2)cc1C (stereo not given) | -2 | 8 | 0 | 0 | . | .
CC/C(=N/Nc1ccccc1)c1cnnc(-c2ccccc2)n1 | 5 | 0 | 16* | 1 | 21* | 2
O=C1COc2ccc(S(=O)(=O)N3CCN(c4cccc(C(F)(F)F)c4)CC3)cc2N1 | 10 | 20 | 11* | 4 | 3 | 7
COc1cc2c(cc1NC(=O)c1ccc(C)c([N+](=O)[O-])c1)oc1ccccc12 | 3 | 19 | 1 | 5 | . | .
CC(NC(=O)c1ccccc1F)C1CC1 (stereo not given) | 17 | 29 | 2 | 2 | . | .
CCN1CCN(Cc2ccc(NC(=O)c3cc(NC(=O)c4nccnc4N)cc(OC)c3)cc2C(F)(F)F)CC1 | -1 | -8 | 0 | 15 | . | .
COc1ccc(CCNC(=O)COc2ccc(-c3ccc(C#N)cc3)cc2)cc1 | 1 | 23 | 19* | -1 | 8 | 28*
CC1(C(=O)OCC(=O)Nc2cc(S(=O)(=O)N3CCOCC3)ccc2Cl)CC1(Cl)Cl (stereo not given) | 18 | . | 0 | . | . | .
O=C(NCC(=O)N(Cc1ccccc1)C(C(=O)NCC1CCCO1)c1ccccc1)c1ccco1 (stereo not given) | -1 | 23 | 0 | 2 | . | .
COc1ccc(OC)c(C2c3[nH]c4ccccc4c3C[C@H]3C(=O)N(CCCOC(C)C)CC(=O)N23)c1 (stereo not given in full) | 0 | 25 | 1 | -1 | . | .

Screening results as filed in PubChem BioAssay.
